Measurements: ChEMBL document CHEMBL1811814, “Synthesis and evaluation of indole, pyrazole, chromone and pyrimidine based conjugates for tumor growth inhibitory activities--development of highly efficacious cytotoxic agents” (Eur J Med Chem, 2010)

Key:
Format in all cases: functional
SW-620 = test: Growth inhibition of human SW620 cells; conditions: read-out: LC50 (the source's name)
LOX IMVI = test: Growth inhibition of human LOXIMVI cells assessed tumor cell growth at 10^-5 M; design: scale not given: the % may be the effect or the level left
Procedure, shortened: (§1)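 NCI 60-human-tumor-cell-line panel screen. Each compound was tested at a single concentration of 10^-5 M, and percent growth of tumor cells was recorded for each cell line. Growth inhibition was expressed from these percent-growth values.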

EKVX = test: Growth inhibition of human EKVX cells
NCI-H322M = test: Growth inhibition of human NCI-H322M cells
786-0 = test: Growth inhibition of human 786-0 cells assessed tumor cell growth at 10^-5 M; design: scale not given: the % may be the effect or the level left; procedure, shortened: as §1
RXF 393 = test: Growth inhibition of human RXF393 cells assessed tumor cell growth at 10^-5 M; design: scale not given: the % may be the effect or the level left; procedure, shortened: as §1
HT-29 = test: Growth inhibition of human HT-29 cells
CCRF-CEM = test: Growth inhibition of human CCRF-CEM cells assessed tumor cell growth at 10^-5 M; design: scale not given: the % may be the effect or the level left; procedure, shortened: as §1
SK-MEL-2 = test: Growth inhibition of human SK-MEL-2 cells assessed tumor cell growth at 10^-5 M; design: scale not given: the % may be the effect or the level left; procedure, shortened: as §1
CAKI-1 = test: Growth inhibition of human Caki1 cells
UACC-257 [1] = test: Growth inhibition of human UACC257 cells
T47D = test: Growth inhibition of human T47D cells assessed tumor cell growth at 10^-5 M; design: scale not given: the % may be the effect or the level left
Procedure, shortened: (§2)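 Single-dose screen at 10^-5 M across the 60 human tumor cell line panel, run to NCI standards. The value is the percent growth of each cell line in the presence of compound. Compounds active at this dose moved on to five-concentration testing (10^-4 to 10^-8 M).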

K562 = test: Growth inhibition of human K562 cells assessed tumor cell growth at 10^-5 M; design: scale not given: the % may be the effect or the level left; procedure, shortened: as §1
SNB-19 = test: Growth inhibition of human SNB19 cells
OVCAR-4 = test: Growth inhibition of human OVCAR4 cells
NCI-H23 = test: Growth inhibition of human NCI-H23 cells assessed tumor cell growth at 10^-5 M; design: scale not given: the % may be the effect or the level left; procedure, shortened: as §1
UO-31 = test: Growth inhibition of human UO31 cells assessed tumor cell growth at 10^-5 M; design: scale not given: the % may be the effect or the level left; procedure, shortened: as §2
NCI-H226 [2] = test: Growth inhibition of human NCI-H226 cells assessed tumor cell growth at 10^-5 M; design: scale not given: the % may be the effect or the level left; procedure, shortened: as §1
SF-539 = test: Growth inhibition of human SF539 cells assessed tumor cell growth at 10^-5 M; design: scale not given: the % may be the effect or the level left; procedure, shortened: as §1
OVCAR-8 = test: Growth inhibition of human OVCAR8 cells
HCT-15 = test: Growth inhibition of human HCT15 cells assessed tumor cell growth at 10^-5 M; design: scale not given: the % may be the effect or the level left; procedure, shortened: as §1
NCI-H226 [3] = test: Growth inhibition of human NCI-H226 cells
PC-3 = test: Growth inhibition of human PC3 cells
SK-MEL-28 = test: Growth inhibition of human SK-MEL-28 cells assessed tumor cell growth at 10^-5 M; design: scale not given: the % may be the effect or the level left; procedure, shortened: as §1
COLO 205 = test: Growth inhibition of human COLO205 cells assessed tumor cell growth at 10^-5 M; design: scale not given: the % may be the effect or the level left; procedure, shortened: as §1
UACC-257 [4] = test: Growth inhibition of human UACC257 cells assessed tumor cell growth at 10^-5 M; design: scale not given: the % may be the effect or the level left; procedure, shortened: as §2
NCI-H460 = test: Growth inhibition of human NCI-H460 cells
[5] = read-out: LC50 (the source's name)

O=C1/C(=C\c2ccccn2)c2ccccc2N1c1c(Cl)cccc1Cl
CC50 (SW-620): 6.7 µM
Activity (LOX IMVI): -89.2%
GI50 (EKVX): 2 µM
CC50 (EKVX; [5]): > 100 µM
GI50 (NCI-H322M): 2.8 µM
CC50 (NCI-H322M; [5]): 28.8 µM
Activity (786-0): -81.44%
Activity (RXF 393): -35.21%
GI50 (HT-29): 2.1 µM
CC50 (HT-29; [5]): 9.1 µM
Activity (CCRF-CEM): 8.81%
Activity (SK-MEL-2): 48.8%
GI50 (CAKI-1): 1.3 µM
CC50 (CAKI-1; [5]): 7.4 µM
GI50 (UACC-257 [1]): 1.7 µM
CC50 (UACC-257 [1]; [5]): 18.2 µM
Activity (T47D): 12.74%
Activity (K562): 9.42%
GI50 (SNB-19): 2.2 µM
CC50 (SNB-19; [5]): 32.3 µM
GI50 (OVCAR-4): 3.7 µM
CC50 (OVCAR-4; [5]): > 100 µM
Activity (NCI-H23): 12.97%
Activity (UO-31): 16.75%
Activity (NCI-H226 [2]): 25.22%
Activity (SF-539): 1.27%
GI50 (OVCAR-8): 2.1 µM
CC50 (OVCAR-8; [5]): > 100 µM
Activity (HCT-15): 12.58%
GI50 (NCI-H226 [3]): 0.01 µM
CC50 (NCI-H226 [3]; [5]): 9.1 µM
GI50 (PC-3): 2.2 µM
CC50 (PC-3; [5]): 93.3 µM
Activity (SK-MEL-28): -10.05%
Activity (COLO 205): -1.34%
Activity (UACC-257 [4]): 59.3%
GI50 (NCI-H460): 1.8 µM
CC50 (NCI-H460; [5]): 7 µM
